Experimental data as given in ChEMBL document CHEMBL1148795 (J Med Chem, 2007).
Calls of active or inactive are those of the source. No cut-off for these calls is given here.

How the values were obtained:
[1] = test system: Human immunodeficiency virus 2; experiment: Antiviral activity against HIV2 ROD in human MT4 cells by MTT assay; settings: for EC50: Human immunodeficiency virus 2, ROD
[2] = Cytotoxicity against human MT4 cells by MTT assay; format: cell-based
[3] = test system: Human immunodeficiency virus 1; experiment: Antiviral activity against HIV1 3B in human MT4 cells by MTT assay; settings: for EC50: Human immunodeficiency virus 1, 3B
[4] = molecular target: Human immunodeficiency virus type 1 reverse transcriptase (Human immunodeficiency virus 1, UniProt Q72547); experiment: Inhibition of HIV1 reverse transcriptase
[5] = test system: Human immunodeficiency virus 1; experiment: Antiviral activity against HIV1 RF in human CEM-SS cells by XTT assay; format: functional, organism-based; settings: for EC50: Human immunodeficiency virus 1, RF
[6] = Cytotoxicity against human CEM-SS cells by MTT assay; format: cell-based
[7] = Metabolic stability in rat plasma; format: ADME, cell-free
Method in brief: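 Compounds were incubated in reconstituted rat plasma (two lots, checked with a control compound), with 1,1-diphenylethylene as internal standard. Aliquot supernatants were analysed by HPLC with UV detection. Half-lives came from regression fits of concentration versus time and were averaged over at least two replicates.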

[8] = test system: Human immunodeficiency virus 1; experiment: Antiviral activity against HIV1 with RT K103N mutation; format: functional, organism-based
Method in brief: (§1)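 Cytoprotection assay in CEM-SS cells infected with HIV-1 strains engineered to carry the NNRTI-resistance RT mutation (K103N or Y181C). Activity is expressed as the EC50 for protection of the cells from virus-induced cytopathic effect.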

[9] = test system: Human immunodeficiency virus 1; experiment: Antiviral activity against HIV1 with RT Y181C mutation; format: functional, organism-based
Method in brief: as §1

Structure (SMILES)	Activity [1]	CC50 [2]	Activity [3]	IC50 [4]	Activity [5]	CC50 [6]	half-life [7]	EC50 [8]	EC50 [5]	EC50 [9]	EC50 [3]	EC50 [1]
COC(=O)c1cc(C(=CCCc2nnn(C)n2)c2cc(C)c(OC)c(C(=O)OC)c2)cc(C)c1OC	inactive	5 µM	inactive	53 µM	inactive	9.6 µM	24 min					
O=C1Nc2ccc(Cl)cc2C(C#CC2CC2)(C(F)(F)F)O1 (single isomer, unassigned) [EFAVIRENZ]	inactive	6 µM										
COC(=O)c1cc(C(=CCCc2nnn(C)n2)c2cc(C)c(OC)c(C(=O)SC)c2)cc(C)c1OC	inactive	1.4 µM	inactive	95 µM	inactive	1.6 µM						
COc1c(C)cc(/C(=C\CCc2nnc(C)o2)c2ccc3oncc3c2)cc1C(=O)SC				7.7 µM		38 µM		> 50 µM	2.6 µM	> 100 µM		
COc1c(C)cc(/C(=C/CCCc2nnc(C)o2)c2cc(C)c3oc(=O)n(C)c3c2)cc1C(=O)SC	inactive	7.7 µM	inactive	36 µM	inactive	5.5 µM						
COc1c(C)cc(/C(=C\CCCc2nnc(C)o2)c2cc(C)c3on(C)c(=O)c3c2)cc1C(=O)SC	inactive	9.9 µM		> 100 µM		6 µM			0.97 µM		0.76 µM	
COC(=O)CCCC=C(c1cc(Cl)c(OC)c(C(=O)OC)c1)c1cc(Cl)c(OC)c(C(=O)OC)c1		160 µM				32 µM	5.8 min		0.01 µM			25 µM
COC(=O)c1cc(/C(=C\CCc2nnn(C)n2)c2cccc(C#N)c2)cc(C)c1OC	inactive	34 µM		7.7 µM		7.4 µM	42 min		2.4 µM		1.5 µM	
COc1c(C)cc(/C(=C\CCCc2nnc(C)o2)c2cc(C)c3onc(OC)c3c2)cc1C(=O)SC	inactive	7 µM		0.47 µM		5.7 µM	864 min	0.4 µM	0.05 µM	> 100 µM	0.14 µM	
COc1c(C)cc(/C(=C/CCc2nnc(C)o2)c2cc(C)c3onc(OC)c3c2)cc1C(=O)SC	inactive	1.6 µM	inactive	33 µM	inactive	1.2 µM						
COc1c(C)cc(/C(=C/CCc2nnc(C)o2)c2cc(C)c3oc(=O)n(C)c3c2)cc1C(=O)SC		14 µM	inactive	90 µM	inactive	6.6 µM						5.9 µM
COc1c(C)cc(/C(=C\CCCc2nnc(C)o2)c2cccc(C#N)c2)cc1C(=O)SC	inactive	36 µM		0.52 µM		12 µM	221 min	1.2 µM	0.5 µM	> 100 µM	0.83 µM	
COC(=O)CCC/C=C(\c1cc(C)c(OC)c(C(=O)OC)c1)c1cc(C)c2oc(=O)n(C)c2c1	inactive											
COc1c(C)cc(/C(=C/CCc2nnc(C)o2)c2cc(C)c3on(C)c(=O)c3c2)cc1C(=O)SC	inactive	37 µM	inactive	> 100 µM	inactive	17 µM						
COc1c(C)cc(/C(=C/CCCc2nnc(C)o2)c2cccc(C#N)c2)cc1C(=O)SC	inactive	8.2 µM	inactive	7.7 µM	inactive	7.2 µM						
COc1c(C)cc(/C(=C\CCc2nnc(C)o2)c2cc(C)c3on(C)c(=O)c3c2)cc1C(=O)SC	inactive	19 µM		9.2 µM		18 µM		> 50 µM	6.4 µM	> 100 µM	3.7 µM	
COc1c(C)cc(/C(=C\CCc2nnc(C)o2)c2ccc(C#N)cc2)cc1C(=O)SC	inactive	45 µM		6.3 µM		5.5 µM		> 50 µM	2.1 µM	> 100 µM	3.2 µM	
Cc1ccnc2c1NC(=O)c1cccnc1N2C1CC1 [NEVIRAPINE]	inactive	15 µM							0.015 µM			
